Measurements from PMC10842363 (Clinical cancer research : an official journal of the …, 2023).
Read-outs that look alike come from different tables or passages of the source.

Columns and labels:
[1] = test system: HER2+ tumors, DCCs and metastases; experiment: Sequential Abemaciclib then HC4 treatment in MMTV-HER2 mice; format: in vivo, mouse; conditions: for GADD34 expression in primary tumors / Ki67 staining in primary tumors: 50 mpk daily, 4 weeks
kinases = experiment: KINOMEscan kinase selectivity assay; format: binding
Method in brief: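 Competition binding: kinases were T7 phage-tagged (grown in BL21-derived E. coli) or HEK-293-expressed with DNA tags. Incubated with biotinylated-ligand streptavidin beads and test compound (40x DMSO stocks) in SeaBlock/PBS/Tween/DTT buffer, 1 h RT. Eluted with 0.5 μM non-biotinylated ligand (30 min); kinase quantified by qPCR. Selectivity score S = hits/assays at a %Ctrl threshold, mutants excluded.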

T-HEp3 cells = experiment: T-HEp3 HNSCC PDX i.v. injection, solitary lung DCCs in Balb/c nu/nu mice; format: in vivo, human; conditions: 50 mg/kg for 10 days, started 24 h after i.v. injection
HER2 [2] = test system: HER2
MCF10A-HER2 cells [3] = test system: MCF10A-HER2 cells
[4] = test system: HER2+ DCCs and metastases
HER2 [5] = conditions: HC4-treated vs control animals
PERK [6] = target: PERK (Mus musculus, UniProt Q9Z2B5); conditions: 50 mpk IP daily, 2 weeks
[7] = Mammary gland morphology in non-tumor bearing healthy mice; format: in vivo; conditions: 2 weeks
[8] = test system: HER2-driven early lesions in the mammary gland
GADD34 [9] = conditions: E0771 luminal B breast cancer cells
EMT6 cells = experiment: EMT6 syngeneic spontaneous lung metastasis model; format: in vivo, Balb/c mice; conditions: 10 mg/kg
MCF10A-HER2 cells [10] = conditions: MCF10A-HER2 cells treated with HC4
HER2 [11] = test system: HER2; remark: listed apart in the source
[12] = test system: Fv2E-ΔNPERK fusion construct-expressing cell line; conditions: PERK dimerization induced with AP20187
[13] = Safety readouts in treated mice; format: in vivo
[14] = Repeated dosing tolerability; format: in vivo; conditions: repeated dosing from 30 to 100 mg/kg
PERK [15] = target: T1, PERK (Homo sapiens, UniProt Q9NZJ5); conditions: MCF10A cells overexpressing HER2
[16] = 28-day oral dosing study in mice; format: in vivo; conditions: oral dosing for 28 days, exposures similar to 50 mpk IP; data not shown
GADD34 [17] = conditions: MCF10A breast pre-malignant cells
ZR-75-1 cells = experiment: 3D acini culture in Matrigel, ZR-75-1; format: cell-based; conditions: ZR-75-1, 2 μM, 10-day treatment
[18] = In vivo pharmacokinetic study, single dose; conditions: IP administration, CD1 female mice
PERK [19] = target: T1, PERK; conditions: HEK293 cells stimulated with Tunicamycin
D-HEp3 cells = experiment: Chick chorioallantoic membrane; format: in vivo, human; conditions: 20 μM, 6-day treatment, CAM
MMTV-HER2 cells = experiment: Established metastases after tail vein injection of MMTV-HER2 cells; format: in vivo, mouse; conditions: 50 mg/kg for 2 weeks, started 3 weeks after tail vein injection
MMTV-HER2 tumors = experiment: Primary tumor growth in MMTV-HER2 females; format: in vivo, mouse
SKBR3 cells = experiment: 3D acini culture in Matrigel, SKBR3; format: cell-based; conditions: SKBR3, 2 μM, 10-day treatment
[20] = MCF10A-HER2, 2 μM, +/- EGF 100 ng/ml
[21] = MCF10A-HER2, in presence of Thapsigargin 4 nM

Chain of PERK (Mus musculus, UniProt Q9Z2B5) (Q9Z2B5 29-1114): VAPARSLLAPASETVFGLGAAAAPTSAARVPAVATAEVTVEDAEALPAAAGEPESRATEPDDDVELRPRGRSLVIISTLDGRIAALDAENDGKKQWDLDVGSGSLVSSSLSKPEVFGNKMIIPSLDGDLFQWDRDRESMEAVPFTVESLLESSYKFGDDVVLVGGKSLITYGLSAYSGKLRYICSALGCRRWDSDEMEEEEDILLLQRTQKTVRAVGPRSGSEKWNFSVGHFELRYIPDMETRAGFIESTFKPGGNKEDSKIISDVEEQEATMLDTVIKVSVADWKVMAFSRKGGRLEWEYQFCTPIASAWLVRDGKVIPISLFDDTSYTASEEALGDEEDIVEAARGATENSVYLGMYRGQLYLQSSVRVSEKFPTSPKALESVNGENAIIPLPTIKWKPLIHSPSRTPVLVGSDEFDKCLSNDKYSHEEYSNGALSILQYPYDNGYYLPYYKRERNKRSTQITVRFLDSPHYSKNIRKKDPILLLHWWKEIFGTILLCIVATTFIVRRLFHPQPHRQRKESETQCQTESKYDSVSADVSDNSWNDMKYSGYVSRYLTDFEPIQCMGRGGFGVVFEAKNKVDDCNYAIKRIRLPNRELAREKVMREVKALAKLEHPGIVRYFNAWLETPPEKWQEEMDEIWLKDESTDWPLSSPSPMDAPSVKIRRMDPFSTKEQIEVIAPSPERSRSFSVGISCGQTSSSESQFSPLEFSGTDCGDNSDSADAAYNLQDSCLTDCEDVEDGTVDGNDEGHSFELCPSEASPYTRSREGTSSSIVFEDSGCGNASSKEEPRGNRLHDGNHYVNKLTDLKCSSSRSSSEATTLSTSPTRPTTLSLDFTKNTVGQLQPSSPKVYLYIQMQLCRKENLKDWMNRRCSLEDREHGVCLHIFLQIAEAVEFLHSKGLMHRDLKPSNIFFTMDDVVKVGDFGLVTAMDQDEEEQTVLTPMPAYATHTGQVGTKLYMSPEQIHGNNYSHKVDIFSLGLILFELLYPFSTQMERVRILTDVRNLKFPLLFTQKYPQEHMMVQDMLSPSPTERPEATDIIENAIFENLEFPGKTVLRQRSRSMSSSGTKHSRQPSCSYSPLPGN
T1 sequence (Q9NZJ5 30-1116): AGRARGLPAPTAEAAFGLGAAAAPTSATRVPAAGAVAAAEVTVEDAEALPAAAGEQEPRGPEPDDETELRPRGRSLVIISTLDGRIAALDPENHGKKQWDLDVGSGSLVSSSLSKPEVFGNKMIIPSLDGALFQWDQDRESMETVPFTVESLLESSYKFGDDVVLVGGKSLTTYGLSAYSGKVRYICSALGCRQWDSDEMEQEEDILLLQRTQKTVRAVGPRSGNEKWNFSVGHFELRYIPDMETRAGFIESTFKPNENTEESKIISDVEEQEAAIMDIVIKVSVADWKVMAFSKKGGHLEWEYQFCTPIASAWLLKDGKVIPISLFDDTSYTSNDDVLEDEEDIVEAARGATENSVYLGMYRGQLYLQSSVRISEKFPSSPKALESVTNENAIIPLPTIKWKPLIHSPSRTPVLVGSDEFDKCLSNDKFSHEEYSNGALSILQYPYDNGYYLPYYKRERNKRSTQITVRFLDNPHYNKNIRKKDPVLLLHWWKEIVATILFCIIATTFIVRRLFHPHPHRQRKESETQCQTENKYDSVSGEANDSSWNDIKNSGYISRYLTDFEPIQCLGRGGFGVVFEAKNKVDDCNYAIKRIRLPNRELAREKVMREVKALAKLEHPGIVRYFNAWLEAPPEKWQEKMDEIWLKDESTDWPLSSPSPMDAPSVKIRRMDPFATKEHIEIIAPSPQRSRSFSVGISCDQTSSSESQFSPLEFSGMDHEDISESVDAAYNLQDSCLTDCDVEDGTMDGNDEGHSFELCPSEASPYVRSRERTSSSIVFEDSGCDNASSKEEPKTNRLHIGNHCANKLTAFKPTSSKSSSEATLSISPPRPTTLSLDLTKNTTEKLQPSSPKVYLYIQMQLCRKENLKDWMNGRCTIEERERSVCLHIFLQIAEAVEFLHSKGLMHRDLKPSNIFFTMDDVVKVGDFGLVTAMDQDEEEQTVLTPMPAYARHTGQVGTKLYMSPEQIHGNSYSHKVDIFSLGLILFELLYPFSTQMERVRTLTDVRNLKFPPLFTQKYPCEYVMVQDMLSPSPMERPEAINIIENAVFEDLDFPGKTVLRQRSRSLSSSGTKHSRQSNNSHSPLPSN

## CCN1CCN(Cc2ccc(Nc3ncc(F)c(-c4cc(F)c5nc(C)n(C(C)C)c5c4)n3)nc2)CC1 [Abema, Abemaciclib]
[1]
  GADD34 expression in primary tumors: increases
  Ki67 staining in primary tumors: reduces
[1]; lung sections
  Ki67+ solitary DCCs: almost absent

## Cc1cc(NC(=O)[C@H](O)c2cc(F)cc(F)c2)ccc1-c1cnc(N)c(C(=O)NC(C)C)c1 [HC4]
kinases; Supplementary Table S3
  specificity for EIF2AK3 (PERK) over EIF2AK1 (HRI), EIF2AK2 (PKR), EIF2AK4 (GCN2) or HER2: high specificity
kinases; compared to other PERK inhibitors, specifically GSK2656157, even at 10 μM
  KINOMEscan kinase profiling selectivity: exceedingly high selectivity
T-HEp3 cells
  reduction in the number of solitary HEp3 DCCs in the lung: ~ 3 fold
HER2 [2]; MCF10A-HER2, reversible surface biotinylation
  endocytosed phospho- and total HER2: clearly increased
HER2 [2]; MCF10A-HER2, not shown
  abundance of P-HER2 and total HER2 in the cell surface: did not significantly alter
MCF10A-HER2 cells [3]; 3D acini cultures, 2 μM, cell line not given
  levels of proliferation (phospho-histone H3): did not detect a significant change
MCF10A-HER2 cells [3]; MCF10A-HER2, 2 μM, 10-day treatment
  levels of apoptosis (cleaved caspase-3): significantly increased
[4]; 50 mpk IP daily, two weeks
  area of macro-metastases: not accompanied by a significant effect
  number and incidence of lung macro-metastases (>100 cells): reduced
  number of DCCs in bone marrow: significantly decreased
  number of P-Rb positive solitary DCCs in lung: not affecting
  number of lung micro-metastases (2-100 cells): significant decrease
  number of non-proliferating (P-Rb negative) single DCCs in lung: significantly reduced
[4]; vehicle vs HC4-treated animals
  HER2+ circulating tumor cells in blood: no significant differences
HER2 [5]
  P-HER2 levels in tumors (area and intensity score): significantly lower
PERK [6]; IHC
  P-PERK inhibition in pancreatic tissue, especially pancreatic islets: only partial inhibition
PERK [6]; mammary gland ducts and pancreatic tissue
  P-PERK and P-eIF2α levels by IHC: significant decrease
PERK [6]; tumor lysates
  decrease in P-PERK levels by western blot: around 50%
[7]
  normal branching and morphology of the mammary gland ductal tree: did not affect
[8]; 24-week-old MMTV-HER2 females, 50 mpk, 2 weeks
  mammary glandular architecture (ductal branching): less dense branching
[8]; 50 mpk, 2 weeks
  cytokeratin 8/18 expression in the luminal layer: increased expression
  number of occluded hyperplasias and DCIS-like lesions relative to vehicle: less than half
[8]; around 20 % in control females
  hollow lumen mammary gland ducts, share of structures: more than 60%
GADD34 [9]
  thapsigargin induced GADD34 expression: completely eliminated
EMT6 cells; 17 days, not shown
  primary tumor growth: without affecting
EMT6 cells; started 9 days after implanting, 17 days of treatment
  metastatic incidence and multiplicity of lesions per lung/animal: strongly inhibited
MCF10A-HER2 cells [10]
  sensitivity to low dose thapsigargin treatment: sensitive
HER2 [11]; [20]
  P-AKT, P-S6 and P-ERK1/2 levels: downregulation
  basal and EGF-induced levels of P-EGFR and P-HER2: decreased
HER2 [11]; [21]
  levels of P-HER2 and P-AKT: decrease
  molecular weight of phosphorylated HER2 protein: lower molecular weight
HER2 [11]; surface biotinylation and co-immunoprecipitation, data not shown
  total HER2 levels or heterodimerization with EGFR: No obvious effect
[12]
  rescue of pro-apoptotic function of strong PERK activation: fully rescued
[13]; MMTV-HER2 females, 50 mpk IP daily, two weeks
  bone marrow cell homeostasis and peripheral blood white cells (total cell counts): did not have a significant effect
[13]; non-tumor or cancer bearing mice, doses used
  glucose levels, bone marrow or peripheral blood cell counts, drinking and feeding behavior: did not significantly affect
[14]
  body weight: no significant changes
  tolerability: well tolerated
PERK [15]
  P-PERK (P-T980) levels: effectively decreased
[1]
  GADD34 expression in primary tumors: completely erased
  Ki67 staining in primary tumors: does not dramatically affect
[16]
  effects on the pancreas or clinical chemistry (insulin and glucose levels): no deleterious effects
GADD34 [17]
  thapsigargin induced GADD34 expression: completely eliminated
ZR-75-1 cells
  levels of apoptosis (cleaved caspase-3): significantly increased
[18]
  bioavailability: demonstrated bioavailability
PERK [19]
  P-PERK (P-T980) levels: effectively decreased
D-HEp3 cells
  dormant D-HEp3 cells in vivo: eradication
  increase in cleaved caspase-3 positive D-HEp3 cells in the nodules: 5 fold
MMTV-HER2 cells
  frequency of already established micro-metastases: not affecting
  macro-metastatic lesion incidence and total metastatic burden: strongly reduce
MMTV-HER2 tumors; 2-week window treatment
  tumors showing regression: Four
MMTV-HER2 tumors; 50 mpk daily, two weeks
  DNA fragmentation (TUNEL staining) in tumor sections: significant increase
  median final tumor volume: significant decrease
MMTV-HER2 tumors; overt tumors, 50 mpk daily, two weeks
  tumor growth: reduced growth rate
MMTV-HER2 tumors; vehicle- vs HC4-treated tumors
  levels of proliferation (phospho-histone H3 IHC) in tumors: not different
SKBR3 cells
  levels of apoptosis (cleaved caspase-3): significantly increased
